Results on five compounds are retold here after ChEMBL document CHEMBL3244072, “Synthesis and antiviral and enzymatic studies of certain 3-deazaguanines and their imidazolecarboxamide precursors” (J Med Chem, 1978).

One may read the inhibition as the share of the control response that was lost under treatment.

Calls of active or inactive are those of the source. No cut-off for these calls is given here.

The test system of one data set is Epidermophyton floccosum. As to the kind of experiment: Antimicrobial activity against Epidermophyton floccosum at 0.4 umol/mL by broth microdilution method. Type of data set: functional, organism-based. The gist of the method:
(§1)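 Broth dilution in defined medium against clinical isolates of each organism.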
A general note: In broth dilution the organism is exposed to a series of concentrations in liquid medium.

Data set [1] concerns Mus musculus. As to the kind of experiment: Toxicity in Influenza B virus Lee infected Swiss-Webster mouse assessed as mortality at 50 mg/kg, po qd for 9 days. Further details: dose 50 mg/kg, route oral. Conditions: in vivo, 216 h. Format: organism-based.
Data set [2] concerns Ehrlich. Kind of data set: Inhibition of guanine nucleotide biosynthesis in mouse EAC assessed as [14C]hypoxanthine incorporation at 1 mM after 60 mins by TLC analysis. Type of data set: functional. Conditions: 1 h. An outline of the steps:
(§2)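 Ehrlich ascites tumor cells (about 6 × 10^6 cells/mL) preincubated 20 min at 37 °C with or without 1 mM compound. [14C]hypoxanthine (55 μCi/μmol) then added to 0.1 mM final for 60 min. Label in adenine or guanine nucleotides of the acid-soluble fraction measured by TLC; inhibition calculated against untreated cells.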

In data set [3] the test system is Influenza B virus. As to the kind of experiment: Antiviral activity against Influenza B virus Lee infected in Swiss-Webster mouse assessed as host mean survival days at 3.1 mg/kg, po qd for 9 days. Format: functional, B/Lee/1940.
A further data set deals with Staphylococcus aureus. Kind of data set: Antimicrobial activity against Staphylococcus aureus at 0.4 umol/mL by broth microdilution method. Format: functional, organism-based. The gist of the method:
as §1

Data set [4] relates to KB. Kind of data set: Antiviral activity against Adenovirus type 3 infected in human KB cells assessed as inhibition of virus-induced cytopathic effect after 72 hrs relative to control. Format: functional, cell-based. Conditions: Human adenovirus 3. The gist of the method:
(§3)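 Cell monolayers (18-24 h) infected with 320 CCID50 of virus; compound added within 15 min at half-log dilutions from 1000 to 1 μg/mL. After 72 h at 37 °C, CPE and cytotoxicity scored microscopically (0-4). Virus rating = sum of (control CPE − treated CPE) over drug levels, halved at any level showing toxicity.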
In general terms: Cytopathic effects are the visible damage that an infection or toxin causes in cultured cells.

In data set [5] the test system is Ehrlich. As to the kind of experiment: Inhibition of adenine nucleotide biosynthesis in mouse EAC assessed as [14C]hypoxanthine incorporation at 1 mM after 60 mins by TLC analysis. Format: functional. Conditions: 1 h. The gist of the method:
as §2

The test system of data set [6] is Mus musculus. Kind of data set: Toxicity in Influenza B virus Lee infected Swiss-Webster mouse assessed as mortality at 12.5 mg/kg, po qd for 9 days. Format: organism-based. Further details: dose 12.5 mg/kg, route oral. The note with it: in vivo, 216 h.
A further data set concerns Candida albicans. Kind of data set: Antimicrobial activity against Candida albicans at 0.4 umol/mL by broth microdilution method. Type of data set: functional, organism-based. An outline of the steps:
as §1

Data set [7] has as its system KB. Kind of data set: Antiviral activity against Rhinovirus type 13 infected in human KB cells assessed as inhibition of virus-induced cytopathic effect after 72 hrs relative to control. Format: functional, cell-based. Conditions: Human rhinovirus A13. The gist of the method: as §3
For data set [8], the system named is Influenza B virus. Kind of data set: Antiviral activity against Influenza B virus Lee infected in Swiss-Webster mouse assessed as host mean survival days at 50 mg/kg, po qd for 9 days. Type of data set: functional, B/Lee/1940.
Data set [9] concerns Trichophyton mentagrophytes. As to the kind of experiment: Antimicrobial activity against Trichophyton mentagrophytes at 0.4 umol/mL by broth microdilution method. Type of data set: functional, organism-based. An outline of the steps: as §1
The subject of the next data set is Microsporum canis. As to the kind of experiment: Antimicrobial activity against Microsporum canis at 0.4 umol/mL by broth microdilution method. Format: functional, organism-based. An outline of the steps: as §1
In data set [10] the test system is Influenza B virus. Kind of data set: Antiviral activity against Influenza B virus Lee infected in Swiss-Webster mouse assessed as host mean survival days at 12.5 mg/kg, po qd for 9 days. Type of data set: functional, B/Lee/1940.
A further data set has as its system Human alphaherpesvirus 1. Kind of data set: Antiviral activity against HSV1 infected in human KB cells assessed as inhibition of virus-induced cytopathic effect after 72 hrs relative to control. Format: functional, organism-based. The gist of the method:
as §3

The next data set deals with Pseudomonas aeruginosa. Kind of data set: Antimicrobial activity against Pseudomonas aeruginosa at 0.4 umol/mL by broth microdilution method. Type of data set: functional, organism-based. The gist of the method:
as §1

The subject of data set [11] is Mus musculus. Kind of data set: Toxicity in Influenza B virus Lee infected Swiss-Webster mouse assessed as mortality at 100 mg/kg, po qd for 9 days. Format: organism-based. Further details: dose 100 mg/kg, route oral. The note with it: in vivo, 216 h.
The next data set deals with Human respirovirus 3. As to the kind of experiment: Antiviral activity against Parainfluenza virus 3 infected in human KB cells assessed as inhibition of virus-induced cytopathic effect after 72 hrs relative to control. Type of data set: functional, organism-based. An outline of the steps: as §3
Data set [12] relates to Influenza B virus. Kind of data set: Antiviral activity against Influenza B virus Lee infected in Swiss-Webster mouse assessed as host mean survival days at 100 mg/kg, po qd for 9 days. Format: functional, B/Lee/1940.
Data set [13] concerns the target Bifunctional purine biosynthesis protein ATIC (Homo sapiens) (UniProt P31939). As to the kind of experiment: Inhibition of Escherichia coli IMP cyclohydrolase (unknown origin) assessed as ratio of compound concentration for 50% inhibition of enzyme activity to 1.7 to 3 x 10^-5 M of substrate concentration. The gist of the method: (§4)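 Enzymes partially purified from Escherichia coli B. Substrate at 1.7-3.0 × 10^-5 M. Value is the ratio of inhibitor concentration giving 50% inhibition to substrate concentration.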

Data set [14] deals with Escherichia coli. Kind of data set: Inhibition of Escherichia coli adenylosuccinate synthetase assessed as ratio of compound concentration for 50% inhibition of enzyme activity to 1.7 to 3 x 10^-5 M of substrate concentration. The gist of the method:
as §4

Data set [15] has as its system Escherichia coli. Kind of data set: Inhibition of Escherichia coli IMP dehydrogenase assessed as ratio of compound concentration for 50% inhibition of enzyme activity to 1.7 to 3 x 10^-5 M of substrate concentration. An outline of the steps: as §4
Another data set relates to Vaccinia virus. As to the kind of experiment: Antiviral activity against Vaccinia virus infected in human KB cells assessed as inhibition of virus-induced cytopathic effect after 72 hrs relative to control. Type of data set: functional, organism-based. Conditions: Orthopoxvirus vaccinia. The gist of the method:
as §3

A further data set has as its system Human alphaherpesvirus 2. As to the kind of experiment: Antiviral activity against HSV2 infected in human KB cells assessed as inhibition of virus-induced cytopathic effect after 72 hrs relative to control. Type of data set: functional, organism-based. The gist of the method: as §3
Data set [16] concerns Influenza B virus. As to the kind of experiment: Antiviral activity against Influenza B virus Lee infected in Swiss-Webster mouse assessed as host mean survival days at 10 mg/kg, po qd for 9 days. Type of data set: functional, B/Lee/1940.
Data set [17] relates to Influenza B virus. As to the kind of experiment: Antiviral activity against Influenza B virus Lee infected in Swiss-Webster mouse assessed as host mean survival days at 40 mg/kg, po qd for 9 days. Format: functional, B/Lee/1940.
Data set [18] relates to Influenza B virus. As to the kind of experiment: Antiviral activity against Influenza B virus Lee infected in Swiss-Webster mouse assessed as host mean survival days at 2.5 mg/kg, po qd for 9 days. Type of data set: functional, B/Lee/1940.
In data set [19] the test system is Escherichia coli. As to the kind of experiment: Antimicrobial activity against Escherichia coli at 0.0025 to 0.125 umol/mL by broth microdilution method. Type of data set: functional, organism-based. The gist of the method: as §1

Bifunctional purine biosynthesis protein ATIC (Homo sapiens), sequence (P31939 whole entry, looked up): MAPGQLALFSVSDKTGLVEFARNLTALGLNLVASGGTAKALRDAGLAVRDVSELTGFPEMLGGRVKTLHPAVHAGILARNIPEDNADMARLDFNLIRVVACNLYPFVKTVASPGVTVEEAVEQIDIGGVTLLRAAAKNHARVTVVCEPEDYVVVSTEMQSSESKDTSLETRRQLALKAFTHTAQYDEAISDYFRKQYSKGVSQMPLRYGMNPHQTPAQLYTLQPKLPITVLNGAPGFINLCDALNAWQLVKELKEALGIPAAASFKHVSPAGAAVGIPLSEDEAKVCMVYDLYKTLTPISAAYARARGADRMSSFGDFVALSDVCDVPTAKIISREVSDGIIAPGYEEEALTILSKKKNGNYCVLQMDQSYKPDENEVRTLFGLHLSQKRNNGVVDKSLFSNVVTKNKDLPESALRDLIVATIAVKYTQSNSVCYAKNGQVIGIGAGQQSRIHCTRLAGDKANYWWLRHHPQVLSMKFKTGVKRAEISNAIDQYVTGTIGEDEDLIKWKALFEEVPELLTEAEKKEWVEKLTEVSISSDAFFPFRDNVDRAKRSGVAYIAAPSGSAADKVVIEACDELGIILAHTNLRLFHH

As to `N#CCc1[nH]cnc1C(N)=O`, the result (with Epidermophyton floccosum; in the data set on Staphylococcus aureus; in the data set on Candida albicans; in data set [9]; with Microsporum canis; in the data set with Pseudomonas aeruginosa) was inactive. In addition, the Activity result in the data set with Mus musculus [1], in the data set with Mus musculus [6] and with Mus musculus [11] was “Non-toxic” throughout. Further, the inhibition at 1000 µM in the data set on Ehrlich [2] worked out at 39%; in the data set with Ehrlich [5], 8%. Besides, the Time is 0.23 days in the data set on Influenza B virus [3], above 0.3 days in the data set with Influenza B virus [8], above 0.3 days with Influenza B virus [10] and 0.118 days with Influenza B virus [12]. For the same compound, the outcome in the data set on KB [4], in the data set on KB [7], in the data set with Human alphaherpesvirus 1 and in the data set with Human respirovirus 3 was Active.
With `NC(=O)c1ncn([C@@H]2O[C@H](COP(=O)(O)O)[C@@H](O)[C@H]2O)n1`, the values for the Ratio (in data set [13]; in the data set with Escherichia coli [14]; in the data set on Escherichia coli [15]) were 0.46, 160 and 0.016, respectively.
With `Nc1cc2c(ncn2[C@@H]2O[C@H](CO)[C@@H](O)[C@H]2O)c(=O)[nH]1`, the result (with Epidermophyton floccosum; in the data set on Staphylococcus aureus; with Candida albicans; in [9]; with Microsporum canis; in the data set on Pseudomonas aeruginosa) was inactive. In addition, the result in the data set on Vaccinia virus, in the data set with Human alphaherpesvirus 2, in the data set on KB [4], in the data set with KB [7], in the data set with Human alphaherpesvirus 1 and in the data set on Human respirovirus 3 was Active. Moreover, the inhibition at 1000 µM stood at 38% in the data set on Ehrlich [2] and 24% in the data set with Ehrlich [5]. Besides, the Time is above 0.3 days in the data set on Influenza B virus [16], above 0.3 days with Influenza B virus [17] and 0.118 days in the data set with Influenza B virus [18].
Turning to `N#CCc1c(C(N)=O)ncn1[C@@H]1O[C@H](CO)[C@@H](O)[C@H]1O`, the result (with Epidermophyton floccosum; in the data set on Vaccinia virus; in the data set on Staphylococcus aureus; with Candida albicans; in the data set with KB [7]; in data set [9]) was inactive. The result in the data set on Microsporum canis, with Pseudomonas aeruginosa and with Human respirovirus 3 was inactive. Moreover, the result with Human alphaherpesvirus 2 and in the data set with Human alphaherpesvirus 1 was Active. The inhibition at 1000 µM stood at 11% in the data set with Ehrlich [2] and 6% in the data set on Ehrlich [5]. In addition, the Time is 0.118 days in the data set with Influenza B virus [8], above 0.3 days in the data set with Influenza B virus [10] and above 0.3 days in the data set with Influenza B virus [12].
Take `Nc1cc2[nH]cnc2c(=O)[nH]1` [DEZAGUANINE]: the outcome (in the data set on Epidermophyton floccosum; with Staphylococcus aureus; in the data set on Candida albicans; in [9]; in the data set on Microsporum canis; in the data set with Pseudomonas aeruginosa) was inactive. The result in the data set on Vaccinia virus, in the data set on Human alphaherpesvirus 2, in the data set with Escherichia coli [19], in the data set on KB [4], with KB [7] and in the data set on Human alphaherpesvirus 1 was Active. The outcome with Human respirovirus 3 was Active. Further, the results for the inhibition at 1000 µM with Ehrlich [2] and with Ehrlich [5] were 40% and 20%, respectively. Further, the figures for the Time with Influenza B virus [16] and in the data set with Influenza B virus [17] were above 0.3 days and 0.23 days, respectively.
